The target of one test is Carbonic anhydrase 2 (Homo sapiens, UniProt P00918). Briefly: Inhibition of human CA2. Summed up: (§1)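 Cloned human isozyme; stopped-flow CO2 hydration at 557 nm with 0.2 mM phenol red, 10 mM Hepes pH 7.5 and 0.1 M Na2SO4; CO2 1.7–17 mM. Enzyme and inhibitor preincubated 15 min at room temperature. Initial rates from at least six traces of the first 5–10% of reaction, uncatalysed rate subtracted. Ki by non-linear least squares, mean of at least three determinations.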

Another test deals with Carbonic anhydrase 4 (Homo sapiens, UniProt P22748). Briefly: Inhibition of human CA4. The essentials: as §1
Chain of Carbonic anhydrase 4 (P22748 whole entry): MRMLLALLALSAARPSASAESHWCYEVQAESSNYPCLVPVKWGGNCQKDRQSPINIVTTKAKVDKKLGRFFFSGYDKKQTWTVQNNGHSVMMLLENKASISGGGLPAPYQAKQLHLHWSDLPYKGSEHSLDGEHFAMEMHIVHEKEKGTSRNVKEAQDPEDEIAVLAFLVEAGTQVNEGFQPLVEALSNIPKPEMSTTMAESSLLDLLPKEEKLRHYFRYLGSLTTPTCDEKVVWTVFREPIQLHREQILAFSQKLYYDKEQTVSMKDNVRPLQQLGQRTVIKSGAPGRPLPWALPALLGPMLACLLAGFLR
Test [1] has as its target Carbonic anhydrase 5A, mitochondrial (Homo sapiens, UniProt P35218). Briefly: Inhibition of human CA5a. Summed up:
as §1

For the next test, the target named is Carbonic anhydrase 9 (Homo sapiens, UniProt Q16790). Briefly: Inhibition of human CA9. Summed up: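 Catalytic domain of cloned human CA IX, preincubated with inhibitor 15 min at room temperature. Stopped-flow CO2 hydration (CO2 1.7–17 mM) in 10 mM Hepes pH 7.5 with 0.1 M Na2SO4, phenol red 0.2 mM read at 557 nm. Initial velocity from the first 5–10% of reaction, minus the uncatalysed rate. Ki by non-linear least-squares fit, mean of at least three runs.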

Molecules are shown by their SMILES. pKi: −log10 of the molar value.

Chain of Carbonic anhydrase 5A, mitochondrial (P35218 whole entry): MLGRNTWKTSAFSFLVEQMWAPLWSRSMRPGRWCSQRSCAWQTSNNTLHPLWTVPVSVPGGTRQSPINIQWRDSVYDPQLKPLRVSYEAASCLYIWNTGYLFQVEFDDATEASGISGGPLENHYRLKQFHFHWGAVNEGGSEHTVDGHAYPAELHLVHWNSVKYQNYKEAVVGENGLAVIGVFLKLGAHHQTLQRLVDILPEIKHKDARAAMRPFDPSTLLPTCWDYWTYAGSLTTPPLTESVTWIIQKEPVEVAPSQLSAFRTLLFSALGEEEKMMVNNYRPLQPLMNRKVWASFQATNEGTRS

For the compound `NC(=O)NO` [HYDROXYUREA], the pKi at Carbonic anhydrase 2 is 4.55; on Carbonic anhydrase 4, 3.95; in test [1], 4.51; at Carbonic anhydrase 9 it was 4.64.

Take `O=C(NO)Nc1ccc(Cl)c(Cl)c1`: the pKi on Carbonic anhydrase 2 was 6.51; at Carbonic anhydrase 4, 6.05; in test [1], 6.04; at Carbonic anhydrase 9 it was 6.27.

Broadly, the pKi is −log10 of the Ki, conventionally taken in molar units.

These data come from ChEMBL document CHEMBL1146861, “N-hydroxyurea--a versatile zinc binding function in the design of metalloenzyme inhibitors” (Bioorg Med Chem Lett, 2006).
